The source made the active and inactive calls. The calls are words filed in the database; no cut-off is given here.
Assays:
[1] = Inhibition of trypsin after 30 mins
Procedure, shortened: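 Trypsin stock 1 mg/mL in 0.05 M Tris-HCl/100 mM NaCl/1 mM CaCl2, pH 7.5. Sample (1 mg/mL DMSO stock) preincubated with enzyme at 37 °C for 10 min. BAPNA substrate (stock in 1:9 DMSO/Tris buffer) then added. Kinetics at 405 nm, 37 °C, for 30 min, giving IC50.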

[2] = Inhibition of chymotrypsin after 30 mins
Procedure, shortened: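 Commercial chymotrypsin, 10 mg/mL stock in 0.05 M Tris-HCl/100 mM NaCl/1 mM CaCl2, pH 7.5. Sample (1 mg/mL DMSO stock) preincubated with enzyme in buffer at 37 °C for 10 min. Suc-Gly-Gly-p-nitroanilide substrate (1 mg/mL stock in Tris buffer) then added. Reaction kinetics followed at 405 nm, 37 °C, for 30 min.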

[3] = molecular target: Chymotrypsin-like elastase family member 1 (Homo sapiens) (UniProt Q9UNI1); test: Inhibition of elastase after 20 mins
Procedure, shortened: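 Elastase stock 75 mg/mL in 0.2 M Tris-HCl, pH 8. Sample (1 mg/mL DMSO stock) preincubated with enzyme in buffer at 30 °C for 20 min. N-Suc-Ala-Ala-Ala-p-nitroanilide substrate (1 mg/mL stock in Tris buffer) then added. Kinetics read at 405 nm, 37 °C, for 20 min.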

Prothrombin = Prothrombin (Homo sapiens, UniProt P00734); test: Inhibition of thrombin after 20 mins
Procedure, shortened: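 Thrombin in 0.2 M Tris-HCl, pH 8, preincubated with sample (DMSO, 1 mg/mL stock) at 25 °C for 5 min. Z-Gly-Pro-Arg-4MβNA substrate (0.5 mg/mL stock in Tris buffer) then added. Reaction kinetics read at 405 nm, 37 °C, for 20 min; IC50 reported.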

Chain of Chymotrypsin-like elastase family member 1 (Homo sapiens) (Q9UNI1 whole entry): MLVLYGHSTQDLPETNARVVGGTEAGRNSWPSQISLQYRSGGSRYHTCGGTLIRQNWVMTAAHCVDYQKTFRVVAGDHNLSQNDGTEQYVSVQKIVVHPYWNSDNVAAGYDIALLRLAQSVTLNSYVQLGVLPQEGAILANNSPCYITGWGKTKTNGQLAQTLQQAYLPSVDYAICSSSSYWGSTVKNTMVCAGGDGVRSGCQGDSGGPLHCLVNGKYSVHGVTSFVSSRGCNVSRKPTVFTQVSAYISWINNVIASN

| SMILES | IC50 [1] | Activity [2] | Activity [3] | Activity (Prothrombin) | IC50 (Prothrombin) |
| --- | --- | --- | --- | --- | --- |
| CC[C@H](C)[C@@H]1NC(=O)[C@H](Cc2ccccc2)N(C)C(=O)[C@H]([C@@H](C)CC)N2C(=O)[C@H](CC[C@H]2O)NC(=O)[C@H](CCCNC(=N)N)NC(=O)[C@@H](NC(=O)[C@@H](COS(=O)(=O)O)OS(=O)(=O)O)[C@@H](C)OC1=O [CYANOPEPTOLIN SS] | 2.9 µM | inactive | inactive | – | – |
| CC[C@H](C)[C@@H]1NC(=O)[C@H](Cc2ccccc2)N(C)C(=O)[C@H]([C@@H](C)CC)N2C(=O)[C@H](CC[C@H]2OC)NC(=O)[C@H](CCCNC(=N)N)NC(=O)[C@@H](N)[C@@H](C)OC1=O | – | inactive | inactive | inactive | – |
| CC[C@H](C)[C@@H]1NC(=O)[C@H](Cc2ccccc2)N(C)C(=O)[C@H]([C@@H](C)CC)N2C(=O)[C@H](CC[C@H]2O)NC(=O)[C@H](CCCNC(=N)N)NC(=O)[C@@H](NC(=O)[C@H](O)COS(=O)(=O)O)[C@@H](C)OC1=O [CYANOPEPTOLIN S] | 4.1 µM | inactive | inactive | inactive | – |
| CC[C@H](C)[C@@H]1NC(=O)[C@H](Cc2ccccc2)N(C)C(=O)[C@H]([C@@H](C)CC)N2C(=O)[C@H](CC[C@H]2OC)NC(=O)[C@H](CCCNC(=N)N)NC(=O)[C@@H](NC(=O)[C@@H](COS(=O)(=O)O)OS(=O)(=O)O)[C@@H](C)OC1=O | 1.6 µM | inactive | inactive | inactive | – |
| CC[C@H](C)[C@@H]1NC(=O)[C@H](Cc2ccccc2)N(C)C(=O)[C@H]([C@@H](C)CC)N2C(=O)[C@H](CC[C@H]2O)NC(=O)[C@H](CCCN=C(N)N)NC(=O)[C@@H](NC(=O)[C@@H](COS(=O)(=O)O)OS(=O)(=O)O)[C@@H](C)OC1=O [CYANOPEPTOLIN SS] | – | – | – | – | 45.2 µM |

Second part, led by results:

| IC50 [1] | Activity [2] | Activity [3] | Activity (Prothrombin) | SMILES | IC50 (Prothrombin) |
| --- | --- | --- | --- | --- | --- |
| 1.5 µM | inactive | inactive | inactive | CC[C@H](C)[C@@H]1NC(=O)[C@H](Cc2ccccc2)N(C)C(=O)[C@H]([C@@H](C)CC)N2C(=O)[C@H](CC[C@H]2OC)NC(=O)[C@H](CCCNC(=N)N)NC(=O)[C@@H](NC(=O)[C@H](O)COS(=O)(=O)O)[C@@H](C)OC1=O | – |
| 2.6 µM | inactive | inactive | inactive | CC[C@H](C)[C@@H]1NC(=O)[C@H](Cc2ccccc2)N(C)C(=O)[C@H]([C@@H](C)CC)N2C(=O)[C@H](CC[C@H]2O)NC(=O)[C@H](CCCNC(=N)N)NC(=O)[C@@H](NC(=O)[C@H](O)CO)[C@@H](C)OC1=O | – |
| 7.4 µM | inactive | inactive | inactive | CC[C@H](C)[C@@H]1NC(=O)[C@H](Cc2ccccc2)N(C)C(=O)[C@H]([C@@H](C)CC)N2C(=O)[C@H](CC[C@H]2OC)NC(=O)[C@H](CCCNC(=N)N)NC(=O)[C@@H](NC(=O)[C@@H](CO)OS(=O)(=O)O)[C@@H](C)OC1=O | – |
| 0.6 µM | inactive | inactive | – | CC[C@H](C)[C@@H]1NC(=O)[C@H](Cc2ccccc2)N(C)C(=O)[C@H]([C@@H](C)CC)N2C(=O)[C@H](CC[C@H]2OC)NC(=O)[C@H](CCCNC(=N)N)NC(=O)[C@@H](NC(=O)[C@H](O)CO)[C@@H](C)OC1=O | 52.9 µM |
| 24.2 µM | inactive | inactive | inactive | CC[C@H](C)[C@@H]1NC(=O)[C@H](Cc2ccccc2)N(C)C(=O)[C@H]([C@@H](C)CC)N2C(=O)[C@H](CC[C@H]2O)NC(=O)[C@H](CCCNC(=N)N)NC(=O)[C@@H](NC(=O)[C@@H](CO)OS(=O)(=O)O)[C@@H](C)OC1=O | – |

Source: ChEMBL document CHEMBL1154846, “Micropeptins from an Israeli fishpond water bloom of the cyanobacterium Microcystis sp” (J Nat Prod, 2010)
